The test system of experiment [1] is MCF7. The experiment can be described thus: Cytotoxicity against human MCF7 cells assessed as reduction in cell viability after 48 hrs by SRB assay. In kind it is functional, cell-based. The settings on record: MCF7, 48 h. The essentials: (§1)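 SRB assay. Compounds active at 10 µM in the primary screen were retested at 1, 2.5 and 5 µM, and IC50 was calculated from these concentrations. The normal breast epithelial line fR2 was tested alongside the cancer lines.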

In experiment [2] the test system is HCT-116. The experiment can be described thus: Cytotoxicity against human HCT116 cells assessed as reduction in cell viability after 48 hrs by SRB assay. The experiment is classed as functional, cell-based. The settings on record: HCT-116, 48 h. In short, it runs like this:
as §1

For experiment [3], the system named is A549. The experiment can be described thus: Growth inhibition of human A549 cells at 10 uM after 48 hrs by SRB assay relative to control. The note with it: A549, 48 h, read-out: GI. The experiment is classed as functional. In short, it runs like this:
(§2)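 Primary SRB screen of every compound at a single concentration of 10 µM. Growth inhibition is expressed relative to control.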

A short description of experiment [4]: Cytotoxicity against human FR2 cells assessed as reduction in cell viability after 48 hrs by SRB assay. The experiment is classed as cell-based. The note with it: FR2, 48 h. The essentials:
as §1

Experiment [5] can be described thus: Selectivity index, ratio of IC50 for human FR2 cells to IC50 for human PC3 cells. The experiment is classed as functional. In short, it runs like this:
(§3)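 Selectivity index is the IC50 in normal breast epithelial fR2 cells divided by the IC50 in each cancer line. All IC50 values come from the SRB assay.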

The test system of experiment [6] is MCF7. Kind of experiment: Growth inhibition of human MCF7 cells at 10 uM after 48 hrs by SRB assay relative to control. The experiment is classed as functional. The note with it: MCF7, 48 h, read-out: GI. The essentials:
as §2

A short description of experiment [7]: Selectivity index, ratio of IC50 for human FR2 cells to IC50 for human MCF7 cells. The experiment is classed as functional. In short, it runs like this: as §3
The subject of experiment [8] is HCT-116. The experiment can be described thus: Growth inhibition of human HCT116 cells at 10 uM after 48 hrs by SRB assay relative to control. In kind it is functional. The settings on record: HCT-116, 48 h, read-out: GI. In short, it runs like this: as §2
Experiment [9] in a line: Selectivity index, ratio of IC50 for human FR2 cells to IC50 for human HCT116 cells. In kind it is functional. In short, it runs like this:
as §3

Experiment [10] concerns PC-3. Kind of experiment: Cytotoxicity against human PC3 cells assessed as reduction in cell viability after 48 hrs by SRB assay. The experiment is classed as functional, cell-based. The note with it: PC-3, 48 h. In short, it runs like this: as §1
The subject of experiment [11] is MIA PaCa-2. Kind of experiment: Growth inhibition of human MIAPaCa2 at 10 uM after 48 hrs by SRB assay relative to control. In kind it is functional. The note with it: MIA PaCa-2, 48 h, read-out: GI. The essentials: as §2
Experiment [12] relates to MIA PaCa-2. The experiment can be described thus: Cytotoxicity against human MIAPaCa2 cells assessed as reduction in cell viability after 48 hrs by SRB assay. In kind it is functional, cell-based. The settings on record: MIA PaCa-2, 48 h. The essentials: as §1
Experiment [13] relates to A549. Kind of experiment: Cytotoxicity against human A549 cells assessed as reduction in cell viability after 48 hrs by SRB assay. The experiment is classed as functional, cell-based. The settings on record: A549, 48 h. The essentials:
as §1

For experiment [14], the system named is PC-3. The experiment can be described thus: Growth inhibition of human PC3 cells at 10 uM after 48 hrs by SRB assay relative to control. In kind it is functional. The settings on record: PC-3, 48 h, read-out: GI. In short, it runs like this: as §2
Experiment [15] in a line: Selectivity index, ratio of IC50 for human FR2 cells to IC50 for human A549 cells. The experiment is classed as functional. The essentials:
as §3

A short description of experiment [16]: Selectivity index, ratio of IC50 for human FR2 cells to IC50 for human MIAPaCa2 cells. In kind it is functional. The essentials: as §3

Where only a bound is given, the exact number is not on record here.

Consider `C=C(C)[C@@H]1CC[C@]2(C(=O)O)CC[C@]3(C)[C@H](CC[C@@H]4[C@@]5(C)C/C(=C\c6ccc(Br)cc6)[C@H](O)C(C)(C)[C@@H]5CC[C@]43C)[C@@H]12`, for which the IC50 in experiment [1] is 8.1 µM; in experiment [2] it was 5.7 µM; in experiment [4], 35.3 µM; in [10] it was 8.2 µM; in experiment [12], over 10 µM; in experiment [13] it was 1.8 µM. Further, the inhibition of growth at 10 µM came to 80% in experiment [3]; 64% in experiment [6]; 66% in [8]; 48% in [11]; 48% in [14]. The “Ratio IC50” value in [5] is given as 4.3; in [7], 4.36; in [9], 6.2; in experiment [15] it was 19.63.
Take `C=C(C)[C@@H]1CC[C@]2(C(=O)O)CC[C@]3(C)[C@H](CC[C@@H]4[C@@]5(C)C/C(=C/C=C/c6ccccc6)C(=O)C(C)(C)[C@@H]5CC[C@]43C)[C@@H]12`: the IC50 was 7.2 µM in [1]; 5.8 µM in experiment [2]; 13.1 µM in [4]; 7.8 µM in [10]; over 10 µM in [12]; 3.4 µM in experiment [13]. Moreover, the inhibition of growth at 10 µM in experiment [3] is 93%; in experiment [6], 84%; in experiment [8] it was 66%; in experiment [11] it was 48%; in experiment [14], 71%. Moreover, the “Ratio IC50” value in experiment [5] worked out at 1.684; in experiment [7], 1.825; in experiment [9], 2.265; in experiment [15] it was 3.864.
Turning to `C=C(C)[C@@H]1CC[C@]2(C(=O)O)CC[C@]3(C)[C@H](CC[C@@H]4[C@@]5(C)C/C(=C\c6ccccc6Br)[C@H](O)C(C)(C)[C@@H]5CC[C@]43C)[C@@H]12`, the IC50 in experiment [1] is 8.2 µM; in experiment [2] it was over 10 µM; in experiment [4], 21.7 µM; in [10] it was over 10 µM; in experiment [12], 9.6 µM; in experiment [13], over 10 µM. The inhibition of growth at 10 µM in [3] was 47%; in experiment [6] it was 57%; in experiment [8], 43%; in experiment [11], 49%; in [14] it was 19%. In addition, the “Ratio IC50” value is 2.642 in [7] and 2.257 in experiment [16].
`C=C(C)[C@@H]1CC[C@]2(C(=O)O)CC[C@]3(C)[C@H](CC[C@@H]4[C@@]5(C)C/C(=C\c6ccc(F)cc6)[C@H](O)C(C)(C)[C@@H]5CC[C@]43C)[C@@H]12`: the IC50 was 1.18 µM in experiment [1]; 1.5 µM in [2]; 14.4 µM in [4]; over 10 µM in experiment [10]; 1.21 µM in experiment [12]; 4 µM in experiment [13]. In addition, the inhibition of growth at 10 µM in experiment [3] turned out to be 59%; in experiment [6] it was 77%; in [8], 67%; in [11], 78%; in [14], 48%. Besides, the “Ratio IC50” value in experiment [7] was determined as 12.22; in [9], 9.62; in experiment [16], 8.702; in experiment [15], 3.6.
With `C=C(C)[C@@H]1CC[C@]2(C(=O)O)CC[C@]3(C)[C@H](CC[C@@H]4[C@@]5(C)C/C(=C\c6cccc([N+](=O)[O-])c6)C(=O)C(C)(C)[C@@H]5CC[C@]43C)[C@@H]12`, the IC50 was 7.1 µM in [1]; 7.6 µM in experiment [2]; 12.2 µM in [4]; over 10 µM in [10]; over 10 µM in experiment [12]; 4.7 µM in experiment [13]. Moreover, the inhibition of growth at 10 µM in experiment [3] came out at 75%; in experiment [6], 70%; in [8] it was 69%; in experiment [11], 31%; in [14] it was 41%. Moreover, the “Ratio IC50” value amounted to 3.009 in experiment [5], 1.715 in [7], 1.602 in [9] and 2.591 in [15].
Turning to `C=C(C)[C@@H]1CC[C@]2(C(=O)O)CC[C@]3(C)[C@H](CC[C@@H]4[C@@]5(C)C/C(=C\c6cccc(Br)c6)C(=O)C(C)(C)[C@@H]5CC[C@]43C)[C@@H]12`, the IC50 in experiment [1] is 5.2 µM; in [2], 4.9 µM; in experiment [4], 16.9 µM; in experiment [10], 8.7 µM; in experiment [12] it was over 10 µM; in experiment [13], 3.04 µM. In addition, the inhibition of growth at 10 µM in [3] was 71%; in experiment [6] it was 56%; in experiment [8], 57%; in [11], 35%; in [14] it was 56%. Besides, the “Ratio IC50” value in experiment [5] came to 1.94; in experiment [7] it was 3.25; in experiment [9], 3.44; in experiment [15], 5.55.
With `C=C(C)[C@@H]1CC[C@]2(C(=O)O)CC[C@]3(C)[C@H](CC[C@@H]4[C@@]5(C)C/C(=C\c6ccc([N+](=O)[O-])cc6)C(=O)C(C)(C)[C@@H]5CC[C@]43C)[C@@H]12`, the IC50 in [1] was 3.1 µM; in [2], 1.4 µM; in experiment [4], 14 µM; in experiment [10], over 10 µM; in experiment [12], 6.5 µM; in experiment [13], 1.5 µM. For the same molecule, the inhibition of growth at 10 µM was 82% in experiment [3]; 83% in [6]; 75% in experiment [8]; 61% in experiment [11]; 37% in experiment [14]. Besides, the “Ratio IC50” value turned out to be 4.525 in [7], 10.02 in [9], 2.158 in experiment [16] and 9.353 in experiment [15].
As to `C=C(C)[C@@H]1CC[C@]2(C(=O)O)CC[C@]3(C)[C@H](CC[C@@H]4[C@@]5(C)C/C(=C\c6cc(Br)ccc6OC)C(=O)C(C)(C)[C@@H]5CC[C@]43C)[C@@H]12`, the IC50 is 6.3 µM in experiment [1]; 4.7 µM in experiment [2]; 13.1 µM in experiment [4]; 7.1 µM in experiment [10]; over 10 µM in [12]; 1.7 µM in experiment [13]. The inhibition of growth at 10 µM in experiment [3] worked out at 88%; in [6], 85%; in experiment [8], 92%; in experiment [11], 28%; in experiment [14], 81%. Moreover, the “Ratio IC50” value in experiment [5] was 1.854; in experiment [7] it was 2.09; in experiment [9], 2.802; in experiment [15] it was 7.705.
With `C=C(C)[C@@H]1CC[C@]2(C(=O)O)CC[C@]3(C)[C@H](CC[C@@H]4[C@@]5(C)C/C(=C\c6ccc(Br)cc6)C(=O)C(C)(C)[C@@H]5CC[C@]43C)[C@@H]12`, the IC50 is 7.1 µM in experiment [1]; 4.4 µM in experiment [2]; 10.5 µM in [4]; 8.3 µM in experiment [10]; over 10 µM in experiment [12]; 1.71 µM in experiment [13]. The inhibition of growth at 10 µM was 72% in [3]; 68% in [6]; 61% in experiment [8]; 27% in experiment [11]; 66% in experiment [14]. Also, the “Ratio IC50” value in experiment [5] worked out at 1.267; in experiment [7], 1.481; in experiment [9], 2.39; in experiment [15], 6.15.
Regarding `C=C(C)[C@@H]1CC[C@]2(C(=O)O)CC[C@]3(C)[C@H](CC[C@@H]4[C@@]5(C)C/C(=C\c6cccc7ccccc67)[C@H](O)C(C)(C)[C@@H]5CC[C@]43C)[C@@H]12`, the IC50 in [1] is 7.5 µM; in experiment [2], 3.6 µM; in experiment [4], 10 µM; in experiment [10] it was over 10 µM; in experiment [12], 7.09 µM; in experiment [13], over 10 µM. For the same molecule, the inhibition of growth at 10 µM in experiment [3] was found to be 36%; in [6], 64%; in [8], 55%; in experiment [11], 62%; in experiment [14], 36%. Besides, the figures for the “Ratio IC50” value in [7], in [9] and in experiment [16] were 1.338, 2.788 and 1.416, respectively.

Values taken from ChEMBL document CHEMBL4052644, “Synthesis of novel benzylidene analogues of betulinic acid as potent cytotoxic agents” (Eur J Med Chem, 2017).
